Source: the EternaBench riboswitch data

Columns and labels:
MS2 coat protein [1] = test: apparent Kd, MS2 coat protein; higher = weaker binding; RNA-MaP array
Summary of the method: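 Apparent Kd is the median of per-cluster binding-curve fits for designed RNAs transcribed from sequenced DNA templates on an Illumina sequencing chip. The RNAs were incubated at room temperature with fluorescently labeled MS2 coat protein at 1.5 nM to 3 μM, with or without input ligand, and designs measured on fewer than 10 clusters were excluded.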

MS2 coat protein [2] = test: apparent Kd, MS2 coat protein; higher = weaker binding; RNA-MaP array; FMN 200 µM where present
Summary of the method: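 Designs were transcribed by stalled E. coli RNA polymerase on Illumina sequencing-chip clusters. They were titrated with SNAP-549-labelled MS2 coat protein from 0.7 or 1.5 nM, doubling to 3 µM, in 100 mM Tris-HCl pH 7.5, 80 mM KCl, 4 mM MgCl2, BSA, DTT, yeast tRNA and Tween-20, without and then with constant ligand. The apparent Kd is the median of filtered per-cluster fits after normalisation of green signal to red-channel RNA signal and control-cluster median Fmax.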

[3] = designed as: OFF switch for flavin mononucleotide, no ligand
[4] = ligand present: flavin mononucleotide, designed as: OFF switch for flavin mononucleotide
[5] = designed as: ON switch for flavin mononucleotide, no ligand
[6] = ligand present: flavin mononucleotide, designed as: ON switch for flavin mononucleotide

Sequence | apparent Kd (MS2 coat protein [2]; [3]) [nM] | apparent Kd (MS2 coat protein [2]; [4]) [nM] | further results
AACGGUUUUUAGAAGGGCGUCAGGGACCUUGGACAUGAGGAUCACCCAUGUGUGCAGACACCUGCGCAGGAUAUAAGUUCUCUA |  |  | apparent Kd (MS2 coat protein [1]; [3]): 12.6 nM; apparent Kd (MS2 coat protein [1]; [4]): 9.53 nM
UAAGUACGACAGAAGGGAUGAAAUUAUAACAAAUCAGGAUAUGUGAGUUACCAAUGCAAGCAUUACAUGAGGAUCACCCAUGUG |  |  | apparent Kd (MS2 coat protein [1]; [5]): 16.9 nM; apparent Kd (MS2 coat protein [1]; [6]): 10.1 nM
GUAGUGCUAAGAGGAUAUACGUUCUGCACAUGAGGAUCACCCAUGUACAAGGAGCCCAACCGGCGGUAGAAGGCUUUGACAGGA |  |  | apparent Kd (MS2 coat protein [1]; [5]): 17.4 nM; apparent Kd (MS2 coat protein [1]; [6]): 11.3 nM
ACAUGAGGAUCACCCAUGUCGAAGCACGCGCCACCUUCAAGCAGAAGGAAGUGACAAGUACUAGCUUAGGAUAUGCUCAAAGGU |  |  | apparent Kd (MS2 coat protein [1]; [5]): 12.3 nM; apparent Kd (MS2 coat protein [1]; [6]): 7 nM
AUUCAUUGAAACAUGAGGAUCACCCAUGUACACUGGCACUUACAGGAUAUUGAAUAUGGAAGUCGCAAGAAGGGUAACGUGAUC |  |  | apparent Kd (MS2 coat protein [1]; [5]): 112 nM; apparent Kd (MS2 coat protein [1]; [6]): 57 nM
GUUGAGGGCGUGCACAUGAGGAUCACCCAUGUUCUACCUAUCGAGGAUAUAUCUGUAGGAUCAGAAUAGAAGGCGAGCAAGGUC |  |  | apparent Kd (MS2 coat protein [1]; [3]): 21.4 nM; apparent Kd (MS2 coat protein [1]; [4]): 14.8 nM
CGCACUAUACAUGAGGAUCACCCAUGUUAACUUUAGCUAUUCAGAAGGCAUAAAUAGAGAUUAAAUGAGGAUAUGAUUAGUGCG |  |  | apparent Kd (MS2 coat protein [2]; [5]): 88.6 nM; apparent Kd (MS2 coat protein [2]; [6]): 28.3 nM
GCUAGUCAUGUCAGGAUAUGCUGAACCUUGGUUCAGCAGAAGGGACAUGAGGAUCACCCAUGUGCCUAACUAGC | 42.1 | 402 | 
UACGAGUCAGGAUAUUGGGCAAUAGCAUUACGGAACGAUCACAAGAAGGGACAUGAGGAUCACCCAUGUUAUAU | 23.8 | 21.7 | 
UCGUUGUCAGGAUAUCGUUAAUUUAAUUGUUUGUAUUAGUUCGAGAAGGGACAUGAGGAUCACCCAUGUUUGUU | 57.2 | 154 | 
GAAAAGGUAGGAUAUACGAAAAAAAAGGGUAGAAAAAAAGCACAUGAGGAUCACCCAUGUAGAAGGACCAAAAG | 36.7 | 132 | 
GACUUGCGCACAGGAUAUCCACGGAGCGGACGUGGAGAAGGGUGACAUGAGGAUCACCCAUGUACGUAAGUCUGGAUCACUCCC |  |  | apparent Kd (MS2 coat protein [2]; [5]): 108 nM; apparent Kd (MS2 coat protein [2]; [6]): 33.1 nM
AUCAGCUCGUCAGGAUAUACGUCACUGCUUCGGCAGUGUAUUAAGAUCACAUGAGGAUCACCCAUGUAGAAGGGACGAGCUGAU | 21.7 | 226 | 
ACCAUUUACUAAUUUUCUAUACAUGAGGAUCACCCAUGUUUUGAGGAUAUCAGCGUGAAACACGCUGAGAAGGCAAAACAUUCG | 142 | 387 | 
AUUAUAUAGUAAGGAUAUAGAUUAUUAUUUUAACAUGAGGAUCACCCAUGUAGCCUUAUGUAUAACUAGAAGGUACAUUUAUUA | 47.8 | 50.5 | 
AGCGGCGCGGGCCACCGCAGAACCAGAAGGACAUGAGGAUCACCCAUGUAACAAAACAGGGCGGUGUAGGAUAUGGCAGGCUCG | 35.9 | 83.2 | 
UAUAUACAUGAGGAUCACCCAUGUGAGGAUAUGCUUUAUUAUUAUUAUUAUUAUUAUUGCAGAAGGUACAUUAU | 28.9 | 28.8 | 
AAAAAGUGAGGAUAUACAUGAGGAUCACCCAUGUGAAAGUCGAAAAAAAAGACAAAAAGUAGAAGGCACAAAAA | 30.7 | 32.7 | 
GACUUGUAAGGAUAUCGUGCAAGUUUCAAAAGAGGCUUGUGCGAGAAGGUACAUGAGGAUCACCCAUGUAGGUU | 27 | 56.6 | 
UGUUGUAUUACAGGAUAUCUAUUGUUUUUGUUUAGAGAAGGGUAUUCACAUGAGGAUCACCCAUGUAUAUACGAGGAAGUUGUG |  |  | apparent Kd (MS2 coat protein [2]; [5]): 62.8 nM; apparent Kd (MS2 coat protein [2]; [6]): 72 nM
CAGUCUACAGGAUAUACAUGAGGAUCACCCAUGUUUAUCAACUUUCAGUAAUCCAUAUGUAGAAGGGUAGACUG | 23.9 | 79.1 | 
UUGAGUUAGCAGGAUAUGGGCAGCAGGAUGCUUCCAGAAGGGCUGACAUGAGGAUCACCCAUGUUCCCAUGCUU | 47.7 | 63.6 | 
GGGUACUUCGGAGGAUAUCAUGUAAAUACAUGAGGAUCACCCAUGUCGAUGGAGACAUCGGAGAUUGAGAAGGCCGAUGUACCG |  |  | apparent Kd (MS2 coat protein [2]; [5]): 171 nM; apparent Kd (MS2 coat protein [2]; [6]): 9.34 nM
AGCUACGUUUCGUAGCAGCUAGGUGAGGAUAUCCUUAACAUGAGGAUCACCCAUGUUUAGCCAUGGGAGAAGGCGCCUAGAAAG |  |  | apparent Kd (MS2 coat protein [2]; [5]): 259 nM; apparent Kd (MS2 coat protein [2]; [6]): 21.5 nM
ACGUUUUAUGCAGGAUAUUGACUUAUAUUUAAACAAGAAGGGCAUUACAUGAGGAUCACCCAUGUUAUCAUGGUAUUUAAGUUC | 40 | 60.4 | 
AAAUCGAGGUAACUCGCUAUCACACCAGAAGGGACGGAGGCACAUGAGGAUCACCCAUGUCCUAGUCAGGAUAUGGGUGAGUGG |  |  | apparent Kd (MS2 coat protein [2]; [5]): 25.6 nM; apparent Kd (MS2 coat protein [2]; [6]): 4.96 nM
GCUGCAUGCAGAGGAUAUGACACAUGAGGAUCACCCAUGUAAUAAAUGAGAAUUUCGAAUGUAACUCAGAAGGCUGCAUGCAGC | 54.2 | 186 | 
